IC50 and EC50 data for 12 compounds are collected here from ChEMBL document CHEMBL1129050, “Correlation of anti-HIV potency with lipophilicity in a series of cosalane analogs having normal alkenyl and phosphodiester chains as cholestane replacements” (J Med Chem, 1996).

Experiment [1] deals with CEM-SS. Description: Cytotoxic concentration against mock-infected CEM-SS cells. Type of experiment: functional, cell-based. The settings on record: Homo sapiens. In outline:
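Uninfected (mock-infected) CEM-SS cells, exponentially growing, seeded at 5000 cells/well with serially diluted compound (tested as ammonium salts) in complete medium; 37 °C, 5% CO₂, 6 days. Growth/viability by XTT assay; IC₅₀ = 50% cytotoxic concentration, averaged from at least two determinations.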

The test system of experiment [2] is CEM-SS. Description: Effective concentration against HIV-1RF induced cytopathicity in CEM-SS cells. The format is functional, cell-based. The settings on record: Homo sapiens. The procedure, abridged:
(§1)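 CEM-SS cells (5000/well) infected with thawed HIV-1 RF stock at MOI 0.01 in the presence of serially diluted compound (as ammonium salts); 37 °C, 5% CO₂, 6 days. Supernatant assayed for RT activity, p24 and/or infectious virus; cell protection from cytopathic effect read by XTT. EC₅₀ averaged from at least two determinations; compounds tested up to […].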

The test system of experiment [3] is CEM-SS. The experiment in a line: Effective concentration against HIV-1RF induced cytopathicity in CEM-SS cells; No antiviral uM. The format is functional, cell-based, Homo sapiens. The procedure, abridged:
as §1

In experiment [4] the test system is CEM-SS. Description: Effective concentration against HIV-1RF induced cytopathicity in CEM-SS cells; No antiviral activity was observed at concentrations uM. Type of experiment: functional, cell-based, Homo sapiens. In outline:
as §1

Regarding `O=C(O)c1cc(Cc2cc(Cl)c(O)c(C(=O)O)c2)cc(Cl)c1O`, the IC50 with CEM-SS [1] was more than 364 µM. The same compound returned an EC50 with CEM-SS [2] of 329 µM.
Consider `O=C(O)c1cc(C(=CCC23CC4CC(CC(C4)C2)C3)c2cc(Cl)c(O)c(C(=O)O)c2)cc(Cl)c1O`, for which the IC50 with CEM-SS [1] worked out at 105 µM. In addition, in the experiment with CEM-SS [3], the EC50 entry was “Not Active”.
As to `CCCCCCCCCCCCCCCC=C(c1cc(Cl)c(O)c(C(=O)O)c1)c1cc(Cl)c(O)c(C(=O)O)c1`, in the experiment on CEM-SS [1], the IC50 was more than 35 µM. In the experiment on CEM-SS [2], the EC50 came out at 19.8 µM.
In the experiment with CEM-SS [1], `CCCCCCCCCCCCCCCCCCOP(=O)(O)OCCC=C(c1cc(Cl)c(O)c(C(=O)O)c1)c1cc(Cl)c(O)c(C(=O)O)c1` had an IC50 of 74 µM. In the experiment with CEM-SS [3], the EC50 result is “Not Active”.
For `CCCCCCCCCCCCCCCCOP(=O)(O)OCCC=C(c1cc(Cl)c(O)c(C(=O)O)c1)c1cc(Cl)c(O)c(C(=O)O)c1` the same measures were 84 µM and “Not Active”.
`CCCCCCCCCC=C(c1cc(Cl)c(O)c(C(=O)O)c1)c1cc(Cl)c(O)c(C(=O)O)c1`: the IC50 with CEM-SS [1] was more than 49 µM. This compound had an EC50 with CEM-SS [2] of 43.2 µM.
`CCCCCC=C(c1cc(Cl)c(O)c(C(=O)O)c1)c1cc(Cl)c(O)c(C(=O)O)c1`: the IC50 in the experiment on CEM-SS [1] was more than 95 µM. For the same compound, in the experiment on CEM-SS [4], the EC50 result was “Not Active”.
In the experiment on CEM-SS [1], `CCCCCCCC/C=C\CCCCCCCCOP(=O)(O)OCCC=C(c1cc(Cl)c(O)c(C(=O)O)c1)c1cc(Cl)c(O)c(C(=O)O)c1` came in with an IC50 of 61.3 µM. Further, in the experiment with CEM-SS [2], the EC50 stood at 49 µM.
The matching figures for `CCCCC/C=C\C/C=C\CCCCCCCCOP(=O)(O)OCCC=C(c1cc(Cl)c(O)c(C(=O)O)c1)c1cc(Cl)c(O)c(C(=O)O)c1`: 86 µM and 51.8 µM.
The matching figures for `CC(C)CCCC(C)[C@H]1CC[C@H]2[C@@H]3CCC4C[C@@H](CCC=C(c5cc(Cl)c(O)c(C(=O)O)c5)c5cc(Cl)c(O)c(C(=O)O)c5)CC[C@]4(C)[C@H]3CC[C@]12C` (some centres undefined): more than 300 µM and 3 µM.
The matching figures for `CCCCCCCCCCCCCCCCCCCCCCCCCCCCCC=C(c1cc(Cl)c(O)c(C(=O)O)c1)c1cc(Cl)c(O)c(C(=O)O)c1`: more than 220 µM and 13.1 µM.
In the experiment with CEM-SS [1], `CCCCCCCCCCCCCCOP(=O)(O)OCCC=C(c1cc(Cl)c(O)c(C(=O)O)c1)c1cc(Cl)c(O)c(C(=O)O)c1` yielded an IC50 of 101 µM. In addition, the EC50 entry in the experiment with CEM-SS [3] is listed as “Not Active”.
